The text below walks through data of ChEMBL document CHEMBL1150957, “DNA-damaging steroidal alkaloids from Eclipta alba from the suriname rainforest1” (J Nat Prod, 1998).

In assay [1] the test system is Saccharomyces cerevisiae. As to the kind of experiment: Antifungal activity against Saccharomyces cerevisiae 1140. It counts as functional. In outline:
(§1)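 Agar-well diffusion on mutant yeast lawns (1140 ise1 rad52; 1353 ISE+ rad52 top1; 1138 ise2 rad52). Stationary-phase YEPD cultures resuspended in 0.9% saline to 25% transmission at 600 nm, flooded onto YEPD agar with 0.8% Noble agar overlay, dried. Samples in DMSO-MeOH (1:1) added to 6-7 mm wells; nystatin control at 20 μg/mL; 30 °C, 36–48 h; IC12 (dose giving 12-mm zone) from dose–response curve.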

Assay [2] deals with M109. As to the kind of experiment: Cytotoxicity against mouse M109 cells. It counts as functional, cell-based.
The test system of assay [3] is Saccharomyces cerevisiae. In words: Antifungal activity against Saccharomyces cerevisiae Sc7. It is filed as functional.
For assay [4], the system named is Candida albicans. As to the kind of experiment: Antifungal activity against Candida albicans SC5314. It counts as functional.
Assay [5] has as its system Saccharomyces cerevisiae. In words: Antifungal activity against Saccharomyces cerevisiae 1353. It is filed as functional. In short, it runs like this: as §1
Assay [6] has as its system Saccharomyces cerevisiae. In words: Antifungal activity against Saccharomyces cerevisiae 1138. It counts as functional. In short, it runs like this:
as §1

A word on the IC50: it is the point on the concentration scale where inhibition reaches its midpoint. In general, MIC refers to the lowest concentration found to suppress growth. The low end stands for inhibition by little substance, the high end for a need for much substance.

The structures appear in SMILES notation. Converted amounts (≈) assume the structure as drawn.

As for `C[C@H]1CCC([C@H](C)[C@H]2CC[C@H]3[C@@H]4CC=C5[C@@H](O)[C@@H](O)CC[C@]5(C)[C@H]4CC[C@]23C)=NC1`, the IC12 in assay [1] is 23 µg/mL; in assay [5], 24 µg/mL; in assay [6], 10 µg/mL. The compound also registered an IC50 in assay [2] of 10.5 µg/mL (≈ 25.4 µM). For the same compound, the MIC stood at 200 µg/mL (≈ 484 µM) in assay [3] and 400 µg/mL (≈ 967 µM) in assay [4].

Consider `C[C@H]1CC[C@@H]([C@@H](C)[C@H]2CC[C@H]3[C@@H]4CC=C5C[C@@H](O)CC[C@]5(C)[C@H]4CC[C@]23C)NC1` [VERAMILINE], for which the IC12 in assay [1] stood at 3 µg/mL; in assay [5] it was 4 µg/mL; in assay [6], 3 µg/mL.

As to `C[C@H](C1=NC[C@](C)(O)CC1)[C@H]1CC[C@H]2[C@@H]3CC=C4C[C@@H](O)CC[C@]4(C)[C@H]3CC[C@]12C`, the IC12 in assay [1] amounted to 2.5 µg/mL; in assay [5], 4 µg/mL; in assay [6], 0.35 µg/mL. Also, the 50% inhibitory concentration (IC50) in assay [2] is 31.2 µg/mL (≈ 75.4 µM). For the same compound, the minimal inhibitory concentration (MIC) was 6.25 µg/mL (≈ 15.1 µM) in assay [3] and less than 3.1 µg/mL in assay [4].

In the case of `C[C@H]1CCC([C@H](C)[C@H]2CC[C@H]3[C@@H]4CCC5=CC(=O)CC[C@]5(C)[C@H]4CC[C@]23C)=NC1`, the IC12 in assay [1] is 45 µg/mL; in assay [5], 50 µg/mL; in assay [6] it was 14 µg/mL. Also, in assay [2], half-maximal inhibition (IC50) required 16.8 µg/mL (≈ 42.5 µM).

On to `CC(=O)N1CCN(c2ccc(OCC3COC(Cn4ccnc4)(c4ccc(Cl)cc4Cl)O3)cc2)CC1` (centres undefined) [KETOCONAZOLE], for which the IC12 was 4.8 µg/mL in assay [1], 9.4 µg/mL in assay [5] and 2.5 µg/mL in assay [6]. The compound further gave a half-inhibitory concentration (IC50) in assay [2] of 17 µg/mL (≈ 32 µM). Moreover, the minimal inhibitory concentration (MIC) is 1.6 µg/mL (≈ 3.01 µM) in assay [3] and less than 0.8 µg/mL in assay [4].

`C[C@H]1CCC([C@@H](C)[C@H]2CC[C@H]3[C@@H]4CC=C5C[C@@H](O)CC[C@]5(C)[C@H]4CC[C@]23C)=NC1` [VERAZINE]: the IC12 is 0.25 µg/mL in assay [1], 0.14 µg/mL in assay [5] and 0.14 µg/mL in assay [6]. The compound further had an IC50 in assay [2] of 12.5 µg/mL (≈ 31.4 µM). The MIC was 6.25 µg/mL (≈ 15.7 µM) in assay [3] and 25 µg/mL (≈ 62.9 µM) in assay [4].

For `C[C@H]1CCC([C@H](C)[C@H]2CC[C@H]3[C@@H]4CC=C5C[C@@H](O)CC[C@]5(C)[C@H]4CC[C@]23C)=NC1`, the values for the IC12 in assay [1], in assay [5] and in assay [6] were 1.12 µg/mL, 0.69 µg/mL and 0.88 µg/mL, respectively. In addition, the MIC in assay [3] is 6.25 µg/mL (≈ 15.7 µM); in assay [4], 12.5 µg/mL (≈ 31.4 µM).

Consider `Cc1cnc([C@H](C)[C@H]2CC[C@H]3[C@@H]4CC=C5C[C@@H](O)CC[C@]5(C)[C@H]4CC[C@]23C)c(O)c1` [ECLIPTALBINE], for which the IC12 in assay [1] was 0.7 µg/mL; in assay [5] it was 0.4 µg/mL; in assay [6], 0.04 µg/mL. This compound also had an IC50 in assay [2] greater than 20 µg/mL. The minimum inhibitory concentration (MIC) in assay [3] and in assay [4] was 20 µg/mL (≈ 48.8 µM) in each case.

For `C[C@@H]1[C@H](O)[C@@H](C)/C=C/C=C/C=C/C=C/C=C/C=C/C=C/[C@H](O[C@@H]2O[C@H](C)[C@@H](O)[C@H](N)[C@@H]2O)C[C@@H]2O[C@](O)(C[C@@H](O)C[C@@H](O)[C@H](O)CC[C@@H](O)C[C@@H](O)CC(=O)O[C@H]1C)C[C@H](O)[C@H]2C(=O)O` [AMPHOTERICIN B], the IC12 in assay [1] worked out at 15.6 µg/mL; in assay [5], 25 µg/mL; in assay [6], 8.1 µg/mL. The compound further came in with a concentration for half-maximal inhibition (IC50) in assay [2] of 7.5 µg/mL (≈ 8.12 µM). The MIC in assay [3] is 12.5 µg/mL (≈ 13.5 µM); in assay [4], 1.6 µg/mL (≈ 1.73 µM).

On to `C[C@H]1CCC([C@@H](C)[C@H]2CC[C@H]3[C@@H]4CC=C5[C@@H](O)[C@@H](O)CC[C@]5(C)[C@H]4CC[C@]23C)=NC1`, for which the results for the IC12 in assay [1], in assay [5] and in assay [6] were 10 µg/mL, greater than 50 µg/mL and 12 µg/mL, respectively. This compound also yielded a concentration for half-maximal inhibition (IC50) in assay [2] of 15.5 µg/mL (≈ 37.5 µM). The MIC in assay [3] is 100 µg/mL (≈ 242 µM); in assay [4], 200 µg/mL (≈ 484 µM).
